Among the data in ChEMBL document CHEMBL2375244 (J Med Chem, 2013) are IC50 values, retold here.

In experiment [1] the target is T1, CDK2/Cyclin A2 (Homo sapiens, UniProt P24941). In words: Inhibition of human CDK2/Cyclin A2 using PKTPKKAKKL as substrate by PK/LDH spectrophotometric analysis. In kind it is protein-complex assay.
For experiment [2], the target named is T1, CDK2/Cyclin A2. In words: Inhibition of human CDK2/Cyclin A2 using PKTPKKAKKL as substrate by fluorescence assay. It counts as protein-complex assay.
In experiment [3] the test system is MDA-MB-468. As to the kind of experiment: Cytotoxicity against human MDA-MB-468 cells after 72 hrs by MTT assay. It counts as functional, cell-based. Particulars: MDA-MB-468, 72 h. In outline:
(§1)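 Cells kept in RPMI or DMEM with 10% FBS at 37 °C, 5% CO₂ and allowed to attach overnight; 72 h with increasing inhibitor concentrations; then 1 mg/mL MTT for 3 h, DMSO solubilisation, OD read at 540 nm. Testis lines had culture conditions adapted to them. Dose-response in triplicate, 9 concentrations between 0.02 and 100 μM, averaged.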

Experiment [4] is described as follows: Cytotoxicity against mouse GC-1 cells after 72 hrs by MTT assay. In kind it is functional, cell-based. Particulars: GC-1, 72 h. In outline: as §1
Experiment [5] is described as follows: Cytotoxicity against mouse TM4 cells after 72 hrs by MTT assay. In kind it is functional, cell-based. Conditions: TM4, 72 h. Put shortly: as §1
A short description of experiment [6]: Cytotoxicity against mouse GC-2 cells after 72 hrs by MTT assay. It counts as functional, cell-based. Particulars: GC-2, 72 h. Put shortly: as §1
Experiment [7] has as its system BT-549. As to the kind of experiment: Cytotoxicity against human BT549 cells after 72 hrs by resazurin/resorufin-based fluorescence assay. It counts as functional, cell-based. Conditions: BT-549, 72 h. In outline: (§2)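 CellTiter-Blue viability: 1200 cells per well seeded, incubated overnight at 37 °C, 5% CO₂; drugs serially diluted 2:3 in medium, four replicate wells per concentration plus four diluent-only control wells; 72 h exposure; resazurin reduction to resorufin read by fluorescence (579 nm ex/584 nm em). IC50 is the average of three data sets, each using nine concentrations between 0.004 μM and 12.5 μM.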

Experiment [8] is described as follows: Cytotoxicity against human RPMI18226 cells after 72 hrs by resazurin/resorufin-based fluorescence assay. In kind it is functional, cell-based. Particulars: RPMI18226, 72 h.
Experiment [9] has as its system SW872. In words: Cytotoxicity against human SW872 cells after 72 hrs by resazurin/resorufin-based fluorescence assay. In kind it is functional, cell-based. Particulars: SW872, 72 h.
The subject of experiment [10] is MCF7. In words: Cytotoxicity against human MCF7 cells after 72 hrs by resazurin/resorufin-based fluorescence assay. It counts as functional, cell-based. Conditions: MCF7, 72 h.
Experiment [11] relates to HOS-TE85. In words: Cytotoxicity against human MNNG-HOS cells after 72 hrs by resazurin/resorufin-based fluorescence assay. In kind it is functional, cell-based. Conditions: HOS-TE85, 72 h.
A short description of experiment [12]: Cytotoxicity against human MDA-MB-436 cells after 72 hrs by resazurin/resorufin-based fluorescence assay. In kind it is functional, cell-based. Particulars: MDA-MB-436, 72 h.
Experiment [13] relates to U-266. As to the kind of experiment: Cytotoxicity against human U266 cells after 72 hrs by resazurin/resorufin-based fluorescence assay. In kind it is functional, cell-based. Particulars: U-266, 72 h.
Experiment [14] can be described thus: Cytotoxicity against human NCI-H929 cells after 72 hrs by resazurin/resorufin-based fluorescence assay. In kind it is functional, cell-based. Particulars: NCI-H929, 72 h.
For experiment [15], the system named is MDA-MB-231. In words: Cytotoxicity against human MDA-MB-231 cells after 72 hrs by resazurin/resorufin-based fluorescence assay. Conditions: MDA-MB-231, 72 h. It counts as functional, cell-based.
Experiment [16] has as its system SK-UT-1. As to the kind of experiment: Cytotoxicity against human SK-UT-1 cells after 72 hrs by resazurin/resorufin-based fluorescence assay. In kind it is functional, cell-based. Particulars: SK-UT-1, 72 h.
For experiment [17], the system named is T47D. In words: Cytotoxicity against human T47D cells after 72 hrs by resazurin/resorufin-based fluorescence assay. In kind it is functional, cell-based.
Experiment [18] relates to SK-ES1. In words: Cytotoxicity against human SK-ES-1 cells after 72 hrs by resazurin/resorufin-based fluorescence assay. It counts as functional, cell-based. Particulars: SK-ES1, 72 h.
For experiment [19], the system named is A673. In words: Cytotoxicity against human A673 cells after 72 hrs by resazurin/resorufin-based fluorescence assay. In kind it is functional, cell-based. Particulars: A673, 72 h.
Experiment [20] has as its system SK-BR-3. As to the kind of experiment: Cytotoxicity against human SK-BR-3 cells after 72 hrs by resazurin/resorufin-based fluorescence assay. In kind it is functional, cell-based. Particulars: SK-BR-3, 72 h. Put shortly: as §2

With `C=CCNc1nc(N)c(C(=O)c2ccccn2)s1`, the IC50 in experiment [1] worked out at 33 µM.
Still for that read-out and setting: as for `C=CCNc1nc(N)c(C(=O)c2ccc(Cl)s2)s1`, the figure is 12 µM; as for `COc1cccc(C(=O)c2sc(Nc3ccccc3)nc2N)c1`, 3.1 µM.
`Nc1nc(NC2CCCCC2)sc1C(=O)c1cccnc1`: the IC50 is 0.38 µM in [2] and 3.1 µM in experiment [3].
In the case of `CCCNc1nc(N)c(C(=O)c2ccccc2)s1`, the IC50 in experiment [1] came out at 8.9 µM.
Still for that read-out and setting: as for `C=CCNc1nc(N)c(C(=O)c2cccnc2)s1`, the figure is 3.1 µM.
For the compound `Nc1nc(Nc2ccccc2)sc1C(=O)c1cccnc1`, the IC50 in experiment [2] turned out to be 0.65 µM; in [4] it was 5.9 µM; in [5], 5.5 µM; in experiment [6], 9.5 µM.
As for `Nc1nc(Nc2ccccc2)sc1C(=O)c1ccc(F)cc1`, the IC50 in experiment [4] was 16 µM; in experiment [5], 14 µM; in experiment [6] it was 17 µM; in [1] it was 1.4 µM.
Compound `CC(C)(C)OC(=O)N1CCC(Nc2nc(N)c(C(=O)c3cccnc3)s2)CC1` registered an IC50 in experiment [1] of 3.5 µM.
Still for that read-out and setting: next, `Nc1nc(Nc2ccc(S(N)(=O)=O)cc2)sc1C(=O)c1ccc([N+](=O)[O-])cc1`: 7.4 µM.
On the same count and under the same terms, as for `C=CCNc1nc(N)c(C(=O)c2ccc(Cl)cc2)s1`, the figure is above 100 µM.
Still for that read-out and setting: as for `C=CCNc1nc(N)c(C(=O)c2cccc([N+](=O)[O-])c2)s1`, the figure is 2.9 µM; as for `Nc1nc(Nc2ccccc2)sc1C(=O)c1ccc2ccccc2c1`, above 100 µM; as for `CC(C)(C)Nc1nc(N)c(C(=O)c2ccccc2)s1`, above 100 µM.
Take `Nc1nc(Nc2ccc(S(N)(=O)=O)cc2)sc1C(=O)c1cccc([N+](=O)[O-])c1`: the IC50 worked out at 0.07 µM in experiment [2], 22 µM in experiment [4], 4 µM in [5] and 20 µM in experiment [6].
In experiment [1], `CCNc1nc(N)c(C(=O)c2ccccc2)s1` had an IC50 of 17 µM.
The same measure, in the same setting: as for `Nc1nc(Nc2ccc(S(N)(=O)=O)cc2)sc1C(=O)c1cccc(Cl)c1`, the figure is 15 µM; as for `N#Cc1ccc(Nc2nc(N)c(C(=O)c3cccnc3)s2)cc1`, 2.8 µM.
In the case of `Nc1nc(NC2CCCCC2)sc1C(=O)c1ccccc1`, the IC50 in [4] was found to be 9.2 µM; in [5], 9.3 µM; in [6], 8.2 µM; in experiment [1], 1.3 µM.
The compound `Nc1nc(Nc2ccccc2)sc1C(=O)c1cccc(Cl)c1` registered an IC50 in [1] of 99 µM.
On the same count and under the same terms, as for `COc1ccc(C(=O)c2sc(Nc3ccc(S(N)(=O)=O)cc3)nc2N)cc1`, the figure is 17 µM; as for `CN(C)/C=C/C(=O)c1sc(Nc2ccc(S(N)(=O)=O)cc2)nc1N`, above 100 µM; as for `C=CCNc1nc(N)c(C(=O)Nc2cc(C)no2)s1`, above 100 µM.
`C=CCNc1nc(N)c(C(=O)c2ccc([N+](=O)[O-])cc2)s1` yielded an IC50 in experiment [1] of 41 µM.
Consider `C=C(C)CNc1nc(N)c(C(=O)c2ccccc2)s1`, for which the IC50 in experiment [1] came to 15 µM.
Consider `Nc1cccc(C(=O)c2sc(Nc3ccc(S(N)(=O)=O)cc3)nc2N)c1`, for which the IC50 in experiment [2] is 0.07 µM; in [7], above 10 µM; in experiment [8] it was above 10 µM; in [9] it was above 10 µM; in experiment [10], above 10 µM; in [11], above 10 µM. In addition, the IC50 was above 10 µM in experiment [12]; 5.5 µM in experiment [13]; 6.8 µM in experiment [14]; above 10 µM in experiment [15]; above 10 µM in [16]; 5.8 µM in [17]. Moreover, the IC50 in experiment [18] was 9.8 µM; in experiment [19], 8.8 µM; in experiment [20], 4.1 µM.
For `Nc1nc(Nc2ccc(S(N)(=O)=O)cc2)sc1C(=O)c1cc(C(F)(F)F)cc(C(F)(F)F)c1`, in experiment [1], half-maximal inhibition (IC50) required 25 µM.
As for `Nc1nc(Nc2ccc(S(N)(=O)=O)cc2)sc1C(=O)c1cccc(C(F)(F)F)c1`, in [2], it took 0.57 µM to reach half-maximal inhibition (IC50).
Same read-out and setting: next, `COc1cccc(C(=O)c2sc(Nc3ccc(S(N)(=O)=O)cc3)nc2N)c1`: 0.1 µM.
In experiment [1], `C=CCNc1nc(N)c(C(=O)c2ccccc2)s1` yielded an IC50 of 15 µM.
With `Nc1nc(Nc2ccc(S(N)(=O)=O)cc2)sc1C(=O)c1ccccc1`, the IC50 in [2] was found to be 0.13 µM; in [4], 17 µM; in [5] it was 9.1 µM; in [6], 6.1 µM.
